Experimental findings from ChEMBL document CHEMBL1122877, “New antihistaminic N-heterocyclic 4-piperidinamines. 1. Synthesis and antihistaminic activity of N-(4-piperidinyl)-1H-benzimidazol-2-amines” (1985) are described below.

The nature of assay [1]: In vivo anti-histaminic protection from 48/80 induced lethality in rats 2 hours after oral administration. The format is functional. The note with it: Rattus norvegicus. In short, it runs like this:
(§1)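 Male inbred Wistar rats (240-260 g), fasted overnight, held at 21 ± 1 °C and 65 ± 5% RH. Dosed sc or orally, vehicle 0.9% NaCl. Endpoint is survival at 4 h. ED50 by Finney from 5 rats per dose, at least 3 doses from a geometric series 0.0025-40 mg/kg. Estimated ED50 uses at least 2 rats per dose.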

A short description of assay [2]: In vivo protection from compound 48/80 induced lethality test in rats 1 hour after subcutaneous administration. Type of assay: functional. The conditions noted are these: Rattus norvegicus, sc. In short, it runs like this: as §1
The nature of assay [3]: In vivo anti-histaminic protection from 48/80 induced lethality in rats 1 hour after subcutaneous administration. Type of assay: functional. The conditions noted are these: Rattus norvegicus, sc. In short, it runs like this: as §1
A short description of assay [4]: In vivo anti-histaminic protection from 48/80 induced lethality in rats 2 hour after oral administration. The note with it: Rattus norvegicus. The format is functional. In short, it runs like this:
as §1

For assay [5], the system named is Cavia porcellus. The experiment in a line: Protection against intravenous histamine lithality in Guinea pigs 24 hour after oral administration. The format is functional. The conditions noted are these: for ED50: read-out: PD50. In outline:
(§2)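 Male albino guinea pigs (280-360 g) given oral doses in 2-fold increments 3, 24 or 48 h before iv histamine dihydrochloride 1.25 mg/kg. Protection is survival at 1 h. PD50 by Finney from 4-6 animals per dose and time point, at least 3 doses from a geometric series 0.0025-5 mg/kg. Estimated PD50 uses at least 2 animals per dose.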

Assay [6] relates to Cavia porcellus. The experiment in a line: Protection against intravenous histamine lithality in Guinea pigs 3 hour after oral administration. Type of assay: functional. The conditions noted are these: for ED50: read-out: PD50. In outline:
as §2

Assay [7] concerns Cavia porcellus. The assay can be described thus: Protection against intravenous histamine lithality in Guinea pigs 48 hour after oral administration. The conditions noted are these: read-out: PD50. The format is functional. In outline: as §2
Assay [8] concerns the target Histamine H1 receptor (Cavia porcellus) (UniProt P31389). The experiment in a line: In vitro inhibition of histamine(H1) induced contraction of guinea pig ileum. The format is functional, tissue-based. In short, it runs like this: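 Isolated guinea pig ileum in a bath. Cumulative histamine curves every 5 min, logarithmically increasing doses (5.4 × 10^-8, 1.6 × 10^-7, 5.4 × 10^-7 M, ...) until maximal contraction. Repeated after 5 min antagonist contact, then washout and two further curves. Highest test dose normally 0.04 mg/L. A10 = antagonist concentration giving a 10-fold rightward shift of the histamine curve.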

The structures appear in SMILES notation.

Chain of Histamine H1 receptor (Cavia porcellus) (P31389 whole entry): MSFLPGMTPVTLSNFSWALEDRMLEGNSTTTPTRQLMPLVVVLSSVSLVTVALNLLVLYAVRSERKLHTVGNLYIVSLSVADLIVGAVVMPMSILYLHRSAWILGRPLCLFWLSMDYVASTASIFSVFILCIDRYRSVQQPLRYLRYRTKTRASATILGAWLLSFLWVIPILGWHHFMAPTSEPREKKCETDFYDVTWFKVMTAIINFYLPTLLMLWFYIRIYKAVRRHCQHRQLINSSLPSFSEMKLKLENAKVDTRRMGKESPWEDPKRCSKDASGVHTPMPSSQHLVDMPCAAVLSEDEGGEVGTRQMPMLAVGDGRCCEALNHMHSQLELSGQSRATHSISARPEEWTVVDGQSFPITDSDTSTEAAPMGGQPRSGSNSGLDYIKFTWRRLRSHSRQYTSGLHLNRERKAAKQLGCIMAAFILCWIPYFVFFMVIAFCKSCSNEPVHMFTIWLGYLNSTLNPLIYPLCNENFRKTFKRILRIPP

For `CCn1c(N(C)C2CCN(CCc3ccccc3)CC2)nc2ccccc21`, the results for the ED50 in assay [1] and in assay [2] were over 2.5 mg/kg and 0.63 mg/kg, respectively.

Consider `c1ccc(Cn2c(NC3CCN(C4CCCCC4)CC3)nc3ccccc32)cc1`, for which the values for the ED50 in assay [3] and in assay [4] were 0.63 mg/kg and over 2.5 mg/kg, respectively.

Consider `CN1CCC(Nc2nc3ccccc3n2C)CC1`, for which, in assay [2], the ED50 was over 2.5 mg/kg.

With `CN1CCC(Nc2nc3ccccc3n2Cc2ccccc2)CC1`, the results for the ED50 in assay [3] and in assay [4] were 0.31 mg/kg and over 2.5 mg/kg, respectively.

With `c1ccc(Cn2c(NC3CCN(CCc4cccs4)CC3)nc3ccccc32)cc1`, the ED50 in assay [2] is 0.63 mg/kg.

As for `Fc1ccc(CCN2CCC(Nc3nc4ccccc4n3Cc3ccccc3)CC2)cc1`, the ED50 in assay [1] is over 2.5 mg/kg; in assay [2] it was 1.25 mg/kg.

Consider `CCOc1ccc(CCN2CCC(Nc3nc4ccccc4n3Cc3ccccc3)CC2)cc1`, for which the ED50 in assay [1] worked out at 0.63 mg/kg; in assay [2] it was 1.25 mg/kg.

In assay [2], `CCCCN(c1nc2ccccc2[nH]1)C1CCN(CCc2ccccc2)CC1` showed an ED50 of 2.5 mg/kg.

The compound `O=C(CCCN1CCC(Nc2nc3ccccc3n2Cc2ccccc2)CC1)c1ccc(F)cc1` showed an ED50 in assay [2] of 2.5 mg/kg.

For `COc1ccccc1CCN1CCC(Nc2nc3ccccc3n2Cc2ccccc2)CC1`, the values for the ED50 in assay [1] and in assay [2] were 1.25 mg/kg and 0.63 mg/kg, respectively.

For the compound `Fc1ccc(Cn2c(NC3CCN(CCc4ccccc4)CC3)nc3ccccc32)cc1`, the ED50 in assay [1] came to 0.63 mg/kg; in assay [5], 0.08 mg/kg; in assay [6], 0.45 mg/kg; in assay [7] it was 0.12 mg/kg; in assay [2], 0.31 mg/kg.

For the compound `c1ccc(CCN2CCC(Nc3nc4ccccc4n3Cc3ccccc3)CC2)cc1`, the ED50 in assay [1] worked out at 3.5 mg/kg; in assay [5] it was 0.35 mg/kg; in assay [6] it was 0.25 mg/kg; in assay [7], 0.25 mg/kg.

In the case of `COc1cccc(CCN2CCC(Nc3nc4ccccc4n3Cc3ccccc3)CC2)c1`, the ED50 was determined as 0.31 mg/kg in assay [1] and 0.63 mg/kg in assay [2].

As for `CCCCn1c(N(C)C2CCN(CCc3ccccc3)CC2)nc2ccccc21`, the ED50 in assay [2] stood at 2.5 mg/kg.

Consider `CC(c1ccccc1)N1CCC(Nc2nc3ccccc3n2Cc2ccccc2)CC1` (stereo not drawn), for which the ED50 in assay [1] is over 2.5 mg/kg; in assay [2] it was 1.25 mg/kg.

`CC(c1ccccc1)n1c(NC2CCN(CCc3ccccc3)CC2)nc2ccccc21` (stereo not drawn): the ED50 in assay [2] is 2.5 mg/kg.

In turn, `Fc1ccc(CN2CCC(Nc3nc4ccccc4n3Cc3ccccc3)CC2)cc1` came in with an ED50 in assay [2] of 2.5 mg/kg.

In assay [2], `N#CC1(c2ccccc2)CCC(N2CCC(Nc3nc4ccccc4n3Cc3ccccc3)CC2)CC1` (stereo not drawn) had an ED50 of 2.5 mg/kg.

In the case of `Cc1cccc(CCN2CCC(Nc3nc4ccccc4n3Cc3ccccc3)CC2)c1`, the ED50 in assay [1] came to 2.5 mg/kg; in assay [2], 1.25 mg/kg.

For `c1ccc(Cn2c(NC3CCN(CCCOc4ccccc4)CC3)nc3ccccc32)cc1`, the ED50 in assay [1] and in assay [2] was 0.63 mg/kg each time.

Regarding `CCCCN1CCC(Nc2nc3ccccc3n2Cc2ccccc2)CC1`, the ED50 in assay [3] is 0.31 mg/kg; in assay [4] it was over 2.5 mg/kg.

Regarding `c1ccc(CCN2CCC(Nc3nc4ccccc4n3Cc3ccccn3)CC2)cc1`, the ED50 in assay [1] was 2.5 mg/kg; in assay [5], 0.12 mg/kg; in assay [6], 0.12 mg/kg; in assay [7] it was over 0.16 mg/kg; in assay [2], 0.16 mg/kg.

For the compound `FC(F)(F)c1cccc(CCN2CCC(Nc3nc4ccccc4n3Cc3ccccc3)CC2)c1`, in assay [2], the ED50 was determined as 2.5 mg/kg.

Regarding `CC(Cn1c(NC2CCN(CCc3ccccc3)CC2)nc2ccccc21)c1ccccc1` (stereo not drawn), in assay [2], the ED50 was determined as 2.5 mg/kg.

Take `Fc1ccccc1Cn1c(NC2CCN(CCc3ccccc3)CC2)nc2ccccc21`: the ED50 was determined as 2.5 mg/kg in assay [1] and 1.25 mg/kg in assay [2].

As for `Oc1nc2ccccc2n1CCN1CCC(Nc2nc3ccccc3n2Cc2ccccc2)CC1`, the ED50 was 2.5 mg/kg in assay [1], over 0.6 mg/kg in assay [5], 0.35 mg/kg in assay [6] and 0.31 mg/kg in assay [2].

Regarding `CCn1nnn(CCN2CCC(Nc3nc4ccccc4n3Cc3ccccc3)CC2)c1=O`, the ED50 in assay [1] was over 2.5 mg/kg; in assay [2] it was 0.31 mg/kg.

Turning to `CCn1c(NC2CCN(CCc3ccccc3)CC2)nc2ccccc21`, in assay [2], the ED50 came to 2.5 mg/kg.

`CN(c1nc2ccccc2n1Cc1ccc(Br)cc1)C1CCN(CCc2ccccc2)CC1` had an ED50 in assay [2] of 2.5 mg/kg.

As to `CC(c1ccc(F)cc1)n1c(NC2CCN(CCc3ccccc3)CC2)nc2ccccc21` (stereo not drawn), the ED50 in assay [1] was over 2.5 mg/kg; in assay [2], 1.25 mg/kg.

For the compound `C=CCN1CCC(Nc2nc3ccccc3n2Cc2ccccc2)CC1`, the ED50 in assay [1] and in assay [2] was 0.63 mg/kg throughout.

For the compound `CN(c1nc2ccccc2n1Cc1ccc(F)cc1)C1CCN(CCc2ccccc2)CC1`, the ED50 in assay [1] and in assay [2] was 1.25 mg/kg each time.

Regarding `COc1ccc(CCN2CCC(Nc3nc4ccccc4n3Cc3ccccc3)CC2)cc1`, the ED50 in assay [1] is 0.63 mg/kg; in assay [5] it was 0.08 mg/kg; in assay [6], 0.25 mg/kg; in assay [7], 0.16 mg/kg; in assay [2] it was 1.25 mg/kg.

In assay [2], `CN(c1nc2ccccc2n1Cc1ccccc1)C1CCN(CCc2ccccc2)CC1` came in with an ED50 of 2.5 mg/kg.

`CCn1c(N(Cc2ccccc2)C2CCN(CCc3ccccc3)CC2)nc2ccccc21` registered an ED50 in assay [2] of over 2.5 mg/kg.

The compound `Clc1ccc(CCN2CCC(Nc3nc4ccccc4n3Cc3ccccc3)CC2)cc1` came in with an ED50 in assay [2] of 2.5 mg/kg.

For the compound `C(=C\c1ccccc1)/CN1CCC(Nc2nc3ccccc3n2Cc2ccccc2)CC1`, the figures for the ED50 in assay [1] and in assay [2] were over 2.5 mg/kg and 1.25 mg/kg, respectively.

`O=c1[nH]c2ccccc2n1CCCN1CCN(C(c2ccccc2)c2ccccc2)CC1` [OXATOMIDE]: the “PD 50” value was over 5 mg/kg in assay [5] and 0.18 mg/kg in assay [6]. Further, in assay [4], the ED50 was found to be 5.37 mg/kg.

For `CN(C)CCC(c1ccc(Cl)cc1)c1ccccn1` (stereo not drawn) [CHLORPHENIRAMINE], the results for the ED50 in assay [1] and in assay [2] were 37.4 mg/kg and 0.77 mg/kg, respectively.

On to `c1ccc(CCCN2CCC(Nc3nc4ccccc4n3Cc3ccccc3)CC2)cc1`, for which the ED50 in assay [5] was 0.35 mg/kg; in assay [6], 0.35 mg/kg; in assay [7] it was over 0.6 mg/kg; in assay [2], 2.5 mg/kg.

For the compound `OC(COc1ccccc1)CN1CCC(Nc2nc3ccccc3n2Cc2ccccc2)CC1` (stereo not drawn), the ED50 in assay [1] was 0.63 mg/kg; in assay [5] it was 0.6 mg/kg; in assay [6], 0.35 mg/kg; in assay [7], over 0.6 mg/kg; in assay [2] it was 1.25 mg/kg.

In assay [2], `CCCCn1c(NC2CCN(CCc3ccccc3)CC2)nc2ccccc21` had an ED50 of 2.5 mg/kg.

In assay [2], `c1ccc(Cn2c(NC3CCN(CC4COc5ccccc5O4)CC3)nc3ccccc32)cc1` (stereo not drawn) returned an ED50 of 2.5 mg/kg.

On to `COc1ccc(CCN2CCC(Nc3nc4ccccc4n3Cc3ccccc3)CC2)cc1OC`, for which the ED50 in assay [1] was over 2.5 mg/kg; in assay [2], 1.25 mg/kg.

For `CCCCCn1c(NC2CCN(CCc3ccccc3)CC2)nc2ccccc21`, the ED50 in assay [2] worked out at 2.5 mg/kg.

Regarding `Oc1nc2ccccc2n1CCCN1CCC(Nc2nc3ccccc3n2Cc2ccccc2)CC1`, the ED50 in assay [1] is 2.5 mg/kg; in assay [5], 0.6 mg/kg; in assay [6] it was 0.16 mg/kg; in assay [7] it was over 0.6 mg/kg; in assay [2], 1.25 mg/kg.

For `Cc1ccc(Cn2c(N(C)C3CCN(CCc4ccccc4)CC3)nc3ccccc32)cc1`, in assay [2], the ED50 came out at 2.5 mg/kg.

Regarding `Cc1ccc(Cn2c(NC3CCN(CCc4ccccc4)CC3)nc3ccccc32)cc1`, the ED50 turned out to be 2.5 mg/kg in assay [1] and 1.25 mg/kg in assay [2].

`COc1cc(CCN2CCC(Nc3nc4ccccc4n3Cc3ccccc3)CC2)cc(OC)c1OC`: the ED50 in assay [1] is 1.25 mg/kg; in assay [2], 0.63 mg/kg.

In the case of `Brc1ccc(Cn2c(NC3CCN(CCc4ccccc4)CC3)nc3ccccc32)cc1`, the ED50 in assay [2] is 1.25 mg/kg.

In turn, `Clc1ccc(Cn2c(NC3CCN(CCc4ccccc4)CC3)nc3ccccc32)cc1` returned an ED50 in assay [2] of 2.5 mg/kg.

`c1ccc(CCN2CCC(Nc3nc4ccccc4n3CCc3ccccc3)CC2)cc1` registered an ED50 in assay [2] of over 2.5 mg/kg.

Consider `CN1CCC(=C2c3ccccc3CCc3cccnc32)CC1` [AZATADINE], for which the ED50 in assay [1] is 0.48 mg/kg; in assay [5] it was 1.36 mg/kg; in assay [6] it was 0.014 mg/kg; in assay [7] it was over 2.5 mg/kg; in assay [2], 0.049 mg/kg.

With `CN(C)CCOC(c1ccccc1)c1ccccc1` [DIPHENHYDRAMINE], the ED50 in assay [1] was 37.4 mg/kg; in assay [6], over 2.5 mg/kg; in assay [2], 4 mg/kg. This compound also gave an A10 in assay [8] of 0.66 mg/L.
